From ChEMBL document CHEMBL1649308, “Affinity of the new cephalosporin CXA-101 to penicillin-binding proteins of Pseudomonas aeruginosa” (Antimicrob Agents Chemother, 2010)
≈ marks a conversion by molar mass, not a printed value. Calls of active or inactive are those of the source. The calls are words filed in the database; no cut-off is given here.

Experiments:
Pseudomonas aeruginosa [1] = test: Antimicrobial activity against Pseudomonas aeruginosa PAO1 by broth microdilution method; format: functional
Method in brief: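 MICs against strain PAO1 by standard CLSI broth microdilution (M100-S18).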

Pseudomonas aeruginosa [2] = test: Induction of ampC mRNA expression in Pseudomonas aeruginosa PAO1 at 0.25 X MIC relative to untreated control; format: functional
Method in brief: (§1)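 Cells were exposed for 3 h to subinhibitory drug (1/2 or 1/4 MIC), alongside untreated cells. RNA was taken from log-phase LB cultures and DNase-treated (2 U, 30 min, 37°C). ampC mRNA was measured by real-time RT-PCR and normalized to rpsL. Values are the mean relative expression from at least three independent duplicate experiments.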

Pseudomonas aeruginosa [3] = test: Induction of ampC mRNA expression in Pseudomonas aeruginosa PAO1 at 0.5 X MIC relative to untreated control; format: functional; method in brief: as §1
[4] = Inhibition of Pseudomonas aeruginosa PAO1 PBP1b by SDS-PAGE
Method in brief: (§2)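 Membranes were prepared from late-log (OD600 1) LB cultures by sonication and two rounds of 150,000 × g ultracentrifugation in 20 mM KH2PO4-140 mM NaCl, pH 7.5. Membranes were preincubated 30 min at 37°C with drug (0.0156–2 μg/ml), then labeled with 25 μM Bocillin FL. Samples were run on SDS-PAGE and read by fluorescence (ex 488/em 530 nm). IC50 values come from triplicate experiments.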

[5] = Inhibition of Pseudomonas aeruginosa PAO1 PBP1c by SDS-PAGE; method in brief: as §2
[6] = Inhibition of Pseudomonas aeruginosa PAO1 PBP2 by SDS-PAGE; method in brief: as §2
[7] = Inhibition of Pseudomonas aeruginosa PAO1 PBP3 by SDS-PAGE; method in brief: as §2
[8] = Inhibition of Pseudomonas aeruginosa PAO1 PBP4 by SDS-PAGE; method in brief: as §2
[9] = Inhibition of Pseudomonas aeruginosa PAO1 PBP5/6 by SDS-PAGE; method in brief: as §2
Pseudomonas aeruginosa [10] = test: Antimicrobial activity against Pseudomonas aeruginosa PAO1 assessed as appearance of long filaments at 0.5 X MIC after 2 hrs by Live/dead cell viability assay; format: functional, organism-based
Pseudomonas aeruginosa [11] = test: Antimicrobial activity against Pseudomonas aeruginosa PAO1 at 4 X MIC after 8 hrs by Live/dead cell viability assay; format: functional, organism-based
Pseudomonas aeruginosa [12] = test: Induction of ampC mRNA expression in Pseudomonas aeruginosa PAO1 at 50 ug/ml relative to untreated control; format: functional
Method in brief: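 The inducer was given at 50 μg/ml for 3 h, with an untreated comparison. RNA from log-phase LB cultures was DNase-treated, and ampC expression was quantified by real-time RT-PCR normalized to rpsL. Values are the mean of at least three independent duplicate experiments.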

Pseudomonas aeruginosa [13] = test: Bactericidal activity against Pseudomonas aeruginosa PAO1 assessed as reduction in viable bacterial count at 2 X MIC after 8 hrs by time-kill analysis; format: functional
Method in brief: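 PAO1 grown overnight in Mueller-Hinton broth, diluted 1/100 and grown at 37°C, 180 rpm to mid-log phase (OD600 0.2). Then inoculated into MHB with 0, 0.5×, 1×, 2× or 4× MIC to an initial OD600 of 0.01 (ca. 10^7 CFU/ml). Viable counts taken by plating serial dilutions on MH agar over 8 h. Triplicate experiments, mean ± SD.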

Pseudomonas aeruginosa [14] = test: Bactericidal activity against Pseudomonas aeruginosa PAO1 assessed as reduction in viable bacterial count at MIC after 8 hrs by time-kill analysis; format: functional
Method in brief: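 Overnight MHB cultures were diluted 1/100 and grown at 37°C, 180 rpm to OD600 0.2. Flasks of MHB with 0, 0.5×, 1×, 2× or 4× MIC were inoculated to OD600 0.01 (ca. 10^7 CFU/ml). Viable counts were followed over 8 h by plating serial dilutions on MH agar, with OD600 also read. Values are the mean ± SD of triplicate runs.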

Compound	MIC (Pseudomonas aeruginosa [1]) [µg/mL]	fold change (FC) (Pseudomonas aeruginosa [2])	fold change (FC) (Pseudomonas aeruginosa [3])	IC50 [4] [µg/mL]	IC50 [5] [µg/mL]	IC50 [6] [µg/mL]	IC50 [7] [µg/mL]	IC50 [8] [µg/mL]	IC50 [9] [µg/mL]	Activity (Pseudomonas aeruginosa [10])	Activity (Pseudomonas aeruginosa [11])	fold change (FC) (Pseudomonas aeruginosa [12])	Activity (Pseudomonas aeruginosa [13])	fold change (FC) (Pseudomonas aeruginosa [14])
C[C@@H](O)[C@H]1C(=O)N2C(C(=O)O)=C(SCCNC=N)C[C@H]12 [IMIPENEM ANHYDROUS]	1 (≈ 3.34 µM)	193.2	269.5	0.13 (≈ 0.434 µM)	0.08 (≈ 0.267 µM)	0.08 (≈ 0.267 µM)	0.12 (≈ 0.401 µM)	0.02 (≈ 0.0668 µM)	0.2 (≈ 0.668 µM)	Active	Active			
CO[C@@]1(NC(=O)Cc2cccs2)C(=O)N2C(C(=O)O)=C(COC(N)=O)CS[C@@H]21 [CEFOXITIN]												50		
CC(C)(O/N=C(\C(=O)N[C@@H]1C(=O)N2C(C(=O)[O-])=C(C[n+]3ccccc3)CS[C@H]12)c1csc(N)n1)C(=O)O [CEFTAZIDIME]	1 (≈ 1.83 µM)	1.2	1.2	0.12 (≈ 0.22 µM)	> 2	> 2	0.04 (≈ 0.0732 µM)	1.23 (≈ 2.25 µM)	> 2	Active	Active		>3	
Cn1c(N)c(NC(=O)NCCN)c[n+]1CC1=C(C(=O)O)N2C(=O)[C@@H](NC(=O)/C(=N\OC(C)(C)C(=O)[O-])c3nsc(N)n3)[C@H]2SC1 [CEFTOLOZANE]	0.5 (≈ 0.75 µM)	1.6	1.3	0.07 (≈ 0.105 µM)	0.64 (≈ 0.96 µM)	1.36 (≈ 2.04 µM)	0.02 (≈ 0.03 µM)	0.29 (≈ 0.435 µM)	> 2	Active	Active			>3
